Among the data in ChEMBL document CHEMBL3588796 (Bioorg Med Chem, 2015) are IC50, inhibition and Ki values, retold here.

For test [1], the target named is T1, Kappa-type opioid receptor (Homo sapiens, UniProt P41145). The test is described as follows: Antagonist activity against HA-tagged human recombinant kappa opioid receptor expressed in CHO cell membranes incubated for 1 hr by [35S]GTPgammaS binding assay. The test is classed as functional.
Test [2] deals with T1, Kappa-type opioid receptor. Nature of the test: Antagonist activity against HA-tagged human recombinant kappa opioid receptor expressed in CHO cells assessed as inhibition of U69,593-induced ERK phosphorylation pre-incubated with compound before U69,593 stimulation for 10 mins relative to control. Further details: concentration or dose not given beside the values; call rule not given here. The test is classed as cell-based. The essentials:
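hKOR-CHO cells, 15,000 per well, plated overnight at 37 °C and serum-starved 1 h. Compound added, then 100 nM U69,593 for 10 min at 37 °C. Fixed cells stained overnight at 4 °C for phospho- and total ERK1/2. In-cell western read by infrared imaging at 700/800 nm. Three-parameter nonlinear fit; 2–4 replicates per experiment, n ≥ 3.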

Test [3] addresses T1, Kappa-type opioid receptor. The test is described as follows: Antagonist activity against human kappa opioid receptor expressed in human U2OS cells co-expressing beta-arrestin2 pre-treated for 15 mins before U69,593 stimulation for 90 mins by DiscoveRx beta-arrestin2 recruitment based PathHunter assay relative to control. Format: cell-based. Set-up: concentration or dose not given beside the values. The essentials:
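U2OS-hKOR-βarrestin2 PathHunter cells, 5,000 per well, plated overnight in Opti-MEM with 1% FBS. Antagonist pretreatment 15 min at 37 °C, then 1 μM U69,593 for 90 min at 37 °C. Detection reagent 60 min at room temperature; chemiluminescence read-out. Concentration-response curves fitted by three-parameter regression; n ≥ 3 independent experiments.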
A general note: Recruitment of arrestin is a read-out of receptor activation apart from second messengers.

The target of test [4] is T2, Mu-type opioid receptor (Homo sapiens, UniProt P35372). The test is described as follows: Antagonist activity against mu opioid receptor (unknown origin).
T2 sequence (P35372 whole entry): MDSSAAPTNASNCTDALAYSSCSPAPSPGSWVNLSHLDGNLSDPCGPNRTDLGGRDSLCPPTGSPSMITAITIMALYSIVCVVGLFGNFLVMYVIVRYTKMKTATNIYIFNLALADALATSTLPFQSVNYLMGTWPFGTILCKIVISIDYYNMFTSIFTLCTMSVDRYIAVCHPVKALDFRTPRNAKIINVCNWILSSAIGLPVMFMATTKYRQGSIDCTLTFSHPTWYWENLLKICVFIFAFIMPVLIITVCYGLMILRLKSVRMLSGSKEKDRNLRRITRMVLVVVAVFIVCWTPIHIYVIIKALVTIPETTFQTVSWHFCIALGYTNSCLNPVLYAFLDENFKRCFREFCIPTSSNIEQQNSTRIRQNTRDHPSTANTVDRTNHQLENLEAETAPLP
Test [5] addresses T2, Mu-type opioid receptor. The test is described as follows: Binding affinity to mu opioid receptor (unknown origin).
For test [6], the target named is Kappa-type opioid receptor (Rattus norvegicus, UniProt P34975). Nature of the test: Displacement of radio-labeled U69,593 from rat kappa opioid receptor expressed in HEK293 cell membranes.
Sequence of Kappa-type opioid receptor (Rattus norvegicus, UniProt P34975) (P34975 whole entry): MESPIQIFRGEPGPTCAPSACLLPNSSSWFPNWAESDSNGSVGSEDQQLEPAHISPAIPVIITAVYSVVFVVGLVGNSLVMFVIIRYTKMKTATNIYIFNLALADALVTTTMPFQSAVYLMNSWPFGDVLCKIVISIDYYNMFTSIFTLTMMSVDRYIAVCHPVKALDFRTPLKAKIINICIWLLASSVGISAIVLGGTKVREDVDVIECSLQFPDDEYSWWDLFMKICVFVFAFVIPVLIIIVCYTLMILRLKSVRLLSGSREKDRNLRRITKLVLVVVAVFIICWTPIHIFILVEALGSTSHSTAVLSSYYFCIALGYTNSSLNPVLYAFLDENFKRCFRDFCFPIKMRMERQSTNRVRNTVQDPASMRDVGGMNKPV
For test [7], the target named is T3, Delta-type opioid receptor (Homo sapiens, UniProt P41143). Nature of the test: Binding affinity to delta opioid receptor (unknown origin).
T3 sequence (P41143 whole entry): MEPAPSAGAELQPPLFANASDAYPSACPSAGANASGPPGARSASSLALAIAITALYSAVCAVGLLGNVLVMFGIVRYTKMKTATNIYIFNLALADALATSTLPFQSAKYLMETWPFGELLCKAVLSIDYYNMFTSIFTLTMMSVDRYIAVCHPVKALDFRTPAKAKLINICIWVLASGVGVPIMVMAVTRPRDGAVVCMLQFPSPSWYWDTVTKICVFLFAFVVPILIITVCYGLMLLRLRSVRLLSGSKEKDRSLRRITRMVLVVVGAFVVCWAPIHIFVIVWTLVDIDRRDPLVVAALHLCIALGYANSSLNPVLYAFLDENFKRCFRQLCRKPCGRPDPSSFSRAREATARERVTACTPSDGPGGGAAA
The target in test [8] is T3, Delta-type opioid receptor. Nature of the test: Antagonist activity against delta opioid receptor (unknown origin).
The target of test [9] is T1, Kappa-type opioid receptor. The test is described as follows: Antagonist activity against HA-tagged human recombinant kappa opioid receptor expressed in CHO cells assessed as inhibition of U69,593-induced ERK phosphorylation pre-incubated with compound before U69,593 stimulation for 10 mins. Format: cell-based.
Test [10] concerns the target T1, Kappa-type opioid receptor. Nature of the test: Antagonist activity against human kappa opioid receptor expressed in human U2OS cells co-expressing beta-arrestin2 pre-treated for 15 mins before U69,593 stimulation for 90 mins by DiscoveRx beta-arrestin2 recruitment based PathHunter assay. Format: cell-based.

T1 sequence (P41145 whole entry): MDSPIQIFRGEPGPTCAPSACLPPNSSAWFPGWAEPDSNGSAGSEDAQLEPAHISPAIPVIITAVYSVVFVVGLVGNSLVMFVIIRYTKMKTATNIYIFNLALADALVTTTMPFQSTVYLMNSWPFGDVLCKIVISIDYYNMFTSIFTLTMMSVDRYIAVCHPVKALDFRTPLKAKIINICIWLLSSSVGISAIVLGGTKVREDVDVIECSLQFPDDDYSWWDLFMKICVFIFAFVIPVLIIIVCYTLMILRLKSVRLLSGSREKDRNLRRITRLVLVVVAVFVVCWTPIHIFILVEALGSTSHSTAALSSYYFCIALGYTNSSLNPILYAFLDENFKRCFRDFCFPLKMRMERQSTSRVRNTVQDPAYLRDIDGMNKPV

In general, IC50 refers to the midpoint of a concentration-inhibition curve. Consider `Cc1ccc(S(=O)(=O)NCc2ccc(C(=O)NC3CCN(Cc4ccccc4)C3)cc2)cc1` (stereo not given), for which the IC50 in [1] (read-out: IC50) was greater than 18000 nM.

Broadly, the inhibition is the percentage by which the read-out fell short of the control. Turning to `Cc1cc(C)c(S(=O)(=O)N2CCc3cc(C(=O)NCCN(Cc4ccc(F)cc4)C(C)(C)C)ccc3C2)c(C)c1`, the inhibition in test [2] and in [3] was greater than 86% in each case.

Take `Cc1cc(C)c(S(=O)(=O)N2CCc3cc(C(=O)NCCN(Cc4ccc(Br)cc4)C(C)(C)C)ccc3C2)c(C)c1`: the inhibition in test [2] and in [3] was greater than 86% each time.

In the case of `Cc1ccc(S(=O)(=O)N2CCc3cc(C(=O)NCCN(Cc4ccc(Cl)cc4)C(C)C)ccc3C2)cc1`, the inhibition in test [2] and in [3] was greater than 86% throughout.

`Cc1cc(C)c(S(=O)(=O)N2CCc3cc(C(=O)NCCN(Cc4ccccc4)C(C)C)ccc3C2)c(C)c1`: the inhibition in test [2] and in test [3] was greater than 86% in each case.

In general, Ki refers to the dissociation constant of the complex between target and ligand, obtained from inhibition or displacement. `Cc1ccc(S(=O)(=O)NCc2ccc(C(=O)NCCN(Cc3ccccc3)C(C)C)cc2)cc1`: the inhibition in test [2] and in test [3] was greater than 86% in each case. Also, the half-inhibitory concentration (IC50) is greater than 24000 nM on Mu-type opioid receptor [4] and greater than 32000 nM in test [8]. Moreover, the inhibitory constant (Ki) turned out to be 306 nM on Mu-type opioid receptor [5], 50 nM in [6] and 1090 nM in test [7].

Turning to `CCc1ccc(S(=O)(=O)N2CCc3cc(C(=O)NCCN(Cc4ccccc4)C(C)(C)C)ccc3C2)cc1`, the inhibition in [2] and in test [3] was greater than 86% each time.

With `Cc1ccc(S(=O)(=O)N2CCc3cc(C(=O)NCCN(Cc4ccc(Br)cc4)C(C)C)ccc3C2)cc1`, the inhibition in test [2] and in [3] was greater than 86% throughout. For the same compound, the Ki at Mu-type opioid receptor [5] was 8170 nM; in test [6], 73 nM; in [7], 5190 nM.

As for `CCc1ccc(S(=O)(=O)N2CCc3cc(C(=O)NCCN(Cc4ccc(Br)cc4)C(C)C)ccc3C2)cc1`, the inhibition in test [2] and in test [3] was greater than 86% each time.

For the compound `Cc1ccc(S(=O)(=O)NCc2ccc(C(=O)NCCN(Cc3ccc(Br)cc3)C(C)C)cc2)cc1`, the inhibition in test [2] and in test [3] was greater than 86% in each case.

In the case of `Cc1ccc(S(=O)(=O)N2CCc3cc(C(=O)NCCN(Cc4ccccc4)C(C)(C)C)ccc3C2)cc1`, the inhibition in test [2] and in [3] was greater than 86% throughout. For the same compound, the figures for the Ki (at Mu-type opioid receptor [5]; in test [6]; in test [7]) were 1750 nM, 37 nM and 2330 nM, respectively.

With `Cc1ccc(S(=O)(=O)NCc2ccc(C(=O)NCCN3Cc4ccccc4C3)cc2)cc1`, in test [1] (read-out: IC50), the IC50 was greater than 18000 nM.

In the case of `Cc1ccc(S(=O)(=O)NCc2ccc(C(=O)NCC3CCCN(Cc4ccccc4)C3)cc2)cc1` (stereo not given), in test [1] (read-out: IC50), the half-maximal inhibitory concentration (IC50) was greater than 18000 nM.

Take `Oc1ccc2c3c1O[C@H]1c4[nH]c5c(c4C[C@@]4(O)[C@@H](C2)N(CC2CC2)CC[C@]314)C[C@@]1(O)[C@H]2Cc3ccc(O)c4c3[C@@]1(CCN2CC1CC1)[C@H]5O4`: the inhibition in [2] and in test [3] was greater than 86% each time.

Consider `Cc1ccc(S(=O)(=O)N2CCc3cc(C(=O)NCCN(Cc4ccc(Br)cc4)C(C)(C)C)ccc3C2)cc1`, for which the inhibition in [2] and in test [3] was greater than 86% throughout.

On to `Cc1ccc(S(=O)(=O)N2CCc3cc(C(=O)NCCN(Cc4ccc(F)cc4)C(C)(C)C)ccc3C2)cc1`, for which the inhibition in test [2] and in [3] was greater than 86% in each case.

Consider `Cc1ccc(S(=O)(=O)N2CCc3cc(C(=O)NCCN(Cc4ccc(F)cc4)C(C)C)ccc3C2)cc1`, for which the inhibition in test [2] and in [3] was greater than 86% in each case.

Regarding `Cc1ccc(S(=O)(=O)N(C)Cc2ccc(C(=O)N(C)CCN(Cc3ccccc3)C(C)C)cc2)cc1`, the IC50 entry in test [9], in test [1] (cho) and in test [10] was “Not Active” in each case.

For the compound `Cc1ccc(S(=O)(=O)N2CCc3cc(C(=O)NCCN(Cc4ccc(Cl)cc4)C(C)(C)C)ccc3C2)cc1`, the inhibition in [2] and in test [3] was greater than 86% each time. In addition, the inhibition constant (Ki) on Mu-type opioid receptor [5] was greater than 10000 nM; in test [6] it was 53 nM; in test [7], greater than 10000 nM.
